Among the data in ChEMBL document CHEMBL1147407, “The design and synthesis of novel inhibitors of NADH:ubiquinone oxidoreductase” (Bioorg Med Chem Lett, 2004) are IC50 and Activity values, retold here.

A word on the IC50: it is the concentration needed to halve the response being measured. A lower IC50 goes with higher potency.

Experiment [1] can be described thus: Inhibition of NADH:ubiquinone oxidoreductase from house fly (Musca domestica) flight muscles. The format is tissue-based, Muscle tissue. The gist of the method: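 House fly flight-muscle complex I. Activity was measured as NADH oxidation, followed photometrically at 340 nm, with n-decylubiquinone as the electron acceptor.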
The next experiment relates to Tetranychus urticae. Kind of experiment: Acaricidal activity of a compound (300 p.p.m.) was evaluated against Tetranychus urticae infected on bean plants. The format is functional.

`CC(C)(C)c1ccc(CSc2cc(=O)c3ccccc3o2)cc1`: in experiment [1], the IC50 was determined as 500 nM. Besides, the Activity in the experiment with Tetranychus urticae is reported as 0%.

The molecule `Cc1c(SCCc2ccc(C(C)(C)C)cc2)oc2ccccc2c1=O` yielded an IC50 in experiment [1] of 10 nM. In addition, the Activity with Tetranychus urticae was 80%.

On to `CC(C)(C)c1ccc(CSc2oc3ccccc3c(=O)c2Cl)cc1`, for which half-maximal inhibition in experiment [1] (IC50) was put at 6 nM. In addition, the Activity in the experiment on Tetranychus urticae was 50%.

Regarding `CCc1c(SCc2ccc(C(C)(C)C)cc2)oc2ccccc2c1=O`, in experiment [1], the IC50 was over 200 nM. In the experiment with Tetranychus urticae, this molecule returned an Activity of 0%.

Molecule `Cc1c(NCCc2ccc(C(C)(C)C)cc2)oc2ccccc2c1=O` displayed an IC50 in experiment [1] of 200 nM. In addition, the Activity in the experiment on Tetranychus urticae is 0%.

In experiment [1], `Cc1c(S(=O)(=O)Cc2ccc(C(C)(C)C)cc2)oc2ccccc2c1=O` gave an IC50 of 160 nM. In the experiment with Tetranychus urticae, this molecule yielded an Activity of 0%.

With `Cc1c(SCc2ccc(C(C)(C)C)cc2)oc2ccccc2c1=O`, the IC50 in experiment [1] is 8 nM. In the experiment on Tetranychus urticae, this molecule returned an Activity of 100%.

`Cc1c(NCc2ccc(C(C)(C)C)cc2)oc2ccccc2c1=O`: the IC50 in experiment [1] was determined as 20 nM. For the same molecule, the Activity with Tetranychus urticae is given as 0%.
